Test [1] can be described thus: DPPH radical scavenging assay. The note with it: mean±SD. Summed up: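 Test compound in methanol at 50, 75 and 100 was added to 0.005% (w/v) DPPH in methanol. Incubation was 45 min at room temperature, with absorbance read at 517 nm against a blank. Inhibition (%) = [(controlA − sampleA)/[…]]×100, where the control held all reagents except the test compound. Triplicate runs; IC50 taken from a fitted line to the plot.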

Test [2] relates to selected bacteria strains. Nature of the test: Disc diffusion method, overall statements on the selected bacteria strains. The test is classed as cell-based. As to conditions: selected Gram-positive and Gram-negative strains, inhibition zones. Summed up:
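Clinical isolates from Kirkuk Hospital were cultured on agar in Petri dishes. Test compound was dissolved in DMSO at 60 µg/mL, with DMSO alone tested alongside. Plates were incubated 24 h at 37 °C, pH 7.4±0.2. Inhibition-zone diameter around the disc was scored: − none; + 10–15 mm; ++ 15–20 mm; +++ ≥20 mm.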

Another test has as its system Giardia intestinalis. The test is described as follows: In vitro bioassay of antigiardial activity. The test is classed as cell-based. The note with it: Giardia duodenalis, read-out: Antigiardial activity, IC50, Giardia intestinalis.

For the molecule `O=C1O[C@H]([C@@H](O)CO)C(O)=C1O` [Ascorbic acid], the “DPPH radical scavenging, inhibition at 50 µg/mL” value in test [1] (compound concentration 50 µg/mL, 45 min, 517 nm) is given as 78.01±0.75%. The “DPPH radical scavenging, inhibition at 75 µg/mL” value in test [1] (compound concentration 75 µg/mL, 45 min, 517 nm) is on record as 81.01±0.85%. Moreover, the “DPPH radical scavenging, inhibition at 100 µg/mL” value in test [1] (compound concentration 100 µg/mL, 45 min, 517 nm) is on record as 84.21±0.41%.

With `Cc1ncc([N+](=O)[O-])n1CCO` [Metronidazole], the “antibacterial activity (in words)” value in test [2] is “no antibacterial activity”. Further, the “DPPH radical scavenging, IC50” value in test [1] (fitted line to a plot, triplicate) is “ns (No scavenging activity)”. In addition, in the test with Giardia intestinalis, the half-inhibitory concentration (IC50) was 3.71 ± 0.27 µM.

The record behind these values is article PMC9989235 (Iranian Journal of Medical Sciences, 2023).
